Experimental data published in ChEMBL document CHEMBL1152967, “Scalarane-based sesterterpenoid RCE-protease inhibitors isolated from the Indonesian marine sponge Carteriospongia foliascens” (J Nat Prod, 2009).
Converted amounts (≈) assume the structure as drawn.

Columns and labels:
[1] = system: LoVo; experiment: Cytotoxicity against human LoVo cells harboring mutated K-Ras after 3 days; assay type: functional, cell-based; details: 72 h
[2] = target: T1, CAAX prenyl protease 2 (Homo sapiens, UniProt Q9Y256); experiment: Inhibition of human RCE1
T1 sequence (Q9Y256 whole entry): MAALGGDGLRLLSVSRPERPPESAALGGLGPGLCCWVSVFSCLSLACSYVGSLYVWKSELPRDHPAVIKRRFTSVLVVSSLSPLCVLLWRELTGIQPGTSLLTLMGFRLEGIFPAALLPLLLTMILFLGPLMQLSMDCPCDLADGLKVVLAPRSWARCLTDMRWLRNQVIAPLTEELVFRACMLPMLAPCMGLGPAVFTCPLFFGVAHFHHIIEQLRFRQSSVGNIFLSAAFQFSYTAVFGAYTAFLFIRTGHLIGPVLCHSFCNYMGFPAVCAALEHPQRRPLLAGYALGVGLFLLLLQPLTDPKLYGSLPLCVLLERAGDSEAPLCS
Outline: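 Substrate was a fluorescent-labeled peptide from the carboxy terminus of farnesylated K-Ras. Cleavage was analyzed by reversed-phase HPLC. IC50 is reported in µg/mL.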

[3] = Cytotoxicity against human MDA468 cells harboring mutated PTEN and p53 after 3 days; assay type: functional, cell-based; details: MDA-MB-468, 72 h
[4] = system: Caco-2; experiment: Cytotoxicity against human Caco-2 cells harboring wild type Ras after 3 days; assay type: functional, cell-based; details: Caco-2, 72 h
[5] = system: PC-3; experiment: Cytotoxicity against human PC3 cells harboring mutated PTEN and p53 after 3 days; assay type: functional, cell-based; details: PC-3, 72 h

Row | Structure (SMILES) | IC50 [1] [µg/mL] | IC50 [2] [µM] | IC50 [3] [µg/mL] | IC50 [4] [µg/mL] | IC50 [5] [µg/mL]
1 | CCO[C@@H]1C[C@H]2[C@]3(C)CC[C@H]4[C@@](C)(CC)CCC[C@]4(C)[C@H]3C[C@H](OC(=O)CC(O)C(C)C)[C@]2(C)C2=C1C(C)(O)OC2=O (stereo not given in full) | 2.9 (≈ 4.93 µM) | 7.31 | 4.4 (≈ 7.47 µM) | 4.2 (≈ 7.13 µM) | 3.2 (≈ 5.43 µM)
2 | CCC(O)CC(=O)O[C@H]1C[C@@H]2[C@@]3(C)CCC[C@](C)(CC)[C@@H]3CC[C@@]2(C)[C@@H]2C=CC3=C(C(=O)OC3(C)O)[C@@]12C (stereo not given in full) | 3.4 (≈ 6.43 µM) | 17 | > 10 | 6.2 (≈ 11.7 µM) | 3.7 (≈ 7 µM)
3 | CCC(O)CC(=O)O[C@H]1C[C@H]2[C@@](C)(CC[C@H]3[C@@](C)(CC)CCC[C@]23C)[C@@H]2C[C@@H](O)C(C(C)=O)=C[C@@]12C (stereo not given in full) | > 10 | > 199 | > 10 | > 10 | > 10
4 | CC[C@@]1(C)CCC[C@]2(C)[C@H]3C[C@H](OC(=O)CC(O)C(C)C)[C@]4(C)C=C(C(C)=O)[C@H](O)C[C@H]4[C@]3(C)CC[C@@H]12 (stereo not given in full) | 7.6 (≈ 14.7 µM) | 73.5 | 9.5 (≈ 18.4 µM) | 3.4 (≈ 6.58 µM) | 3.8 (≈ 7.35 µM)
